Source: ChEMBL document CHEMBL1142179, “Association of fluconazole area under the concentration-time curve/MIC and dose/MIC ratios with mortality in nonneutropenic patients with candidemia” (2007)
Converted amounts (≈) assume the structure as drawn.

Tests used:
Assay type in all cases: functional
Candida albicans [1] = assay: Ratio of AUC in candidemia patient to MIC against Candida albicans
How it was run: (§1)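 Bloodstream Candida isolates came from hospitalized adults treated with fluconazole. MICs were measured by CLSI M27-A2 broth microdilution in RPMI 1640-2% dextrose with 0.165 M MOPS, pH 7.0. Fluconazole was tested in doubling dilutions of 0.5–256 μg/ml at 35°C, read at 24 and 48 h as a marked drop in turbidity. AUC is the individual dose divided by clearance estimated from creatinine clearance. The ratio is AUC divided by the 24- or 48-h MIC.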

Candida parapsilosis [2] = assay: Antimicrobial activity against Candida parapsilosis at 24 hrs; details: Lodderomyces parapsilosis
How it was run: (§2)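 Bloodstream isolates from hospitalized candidemia patients, stored at −70°C and subcultured overnight on Sabouraud dextrose agar. Tested by CLSI M27-A2 broth microdilution in RPMI 1640-2% dextrose with 0.165 M MOPS, pH 7.0. Fluconazole was given as serial doubling dilutions from 0.5 to 256.0 μg/ml. Inoculum was a 0.5 McFarland suspension diluted to 2×. Plates were incubated at 35°C. MIC was read at 24 and 48 h as a marked reduction in turbidity, with ATCC 6258 and ATCC 22019 as QC strains.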

Homo sapiens [3] = species: Homo sapiens; assay: Mortality rate stratified by 24 hrs MIC in resistant Candida species infected patient
How it was run: (§3)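 Patients were fluconazole-treated nonneutropenic adults with candidemia. Isolate MICs were obtained by CLSI M27-A2 broth microdilution, read at 24 or 48 h. Patients were grouped by susceptibility breakpoint category. Mortality was compared by chi-square analysis.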

Homo sapiens [4] = species: Homo sapiens; assay: Mortality rate stratified by 48 hrs MIC in susceptible Candida species infected patient; how it was run: as §3
Candida [5] = assay: Ratio of AUC in surviving candidemia patient to MIC at 24 hrs against Candida species; how it was run: as §1
Candida tropicalis [6] = assay: Ratio of weight normalized daily dose in candidemia patient to MIC against Candida tropicalis
How it was run: (§4)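 MICs for patient Candida blood isolates were measured by CLSI M27-A2 microdilution in RPMI 1640-2% dextrose with 0.165 M MOPS, pH 7.0. Fluconazole was tested at 0.5–256 μg/ml in doubling dilutions, incubated at 35°C, and read at 24 h and 48 h by marked turbidity reduction. The fluconazole dose in mg/kg body weight was divided by the 24-h or 48-h MIC.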

Candida [7] = assay: Ratio of AUC in non-surviving candidemia patient to MIC at 48 hrs against Candida species; how it was run: as §1
Homo sapiens [8] = species: Homo sapiens; assay: Mortality rate in Candida parapsilosis infected candidemia patient
How it was run: (§5)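 Subjects were adults (≥18 y) hospitalized >48 h before a Candida-positive blood culture, enrolled 2002–2005 at two hospitals, and treated with fluconazole. Patients were excluded if fluconazole started >24 h before culture or >2 days after it. Species was identified by Vitek YBC or API 20C Aux. Mortality is given per infecting species.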

Candida albicans [9] = assay: Antimicrobial activity against Candida albicans at 48 hrs; how it was run: as §2
Nakaseomyces glabratus [10] = assay: Ratio of weight normalized daily dose in candidemia patient to MIC against Candida glabrata; how it was run: as §4
Candida albicans [11] = assay: Ratio of weight normalized daily dose in candidemia patient to MIC at 24 hrs against Candida albicans
How it was run: (§6)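 Fluconazole daily dose (mg/kg) of each nonneutropenic candidemia patient divided by the MIC of their bloodstream isolate. MIC by CLSI M27-A2 broth microdilution in RPMI 1640-2% dextrose, 0.165 M MOPS, pH 7.0. Serial doubling dilutions ran 0.5–256.0 μg/ml. Inoculum was a 0.5 McFarland suspension diluted to 2×. Incubated at 35°C; MIC read at 24 and 48 h as marked turbidity reduction.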

Candida [12] = assay: Ratio of weight normalized daily dose in surviving candidemia patient to MIC at 24 hrs against Candida species
How it was run: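 Weight-normalized fluconazole daily dose (mg/kg) was divided by the isolate MIC read at 24 h (CLSI M27-A2 broth microdilution, 35°C). Ratios were log10-transformed before analysis. Surviving patients were compared with nonsurvivors, with logistic regression used against mortality.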

Clavispora lusitaniae [13] = assay: Antimicrobial activity against Candida lusitaniae at 24 hrs; how it was run: as §2
Homo sapiens [14] = species: Homo sapiens; assay: Mortality rate in Candida albicans infected candidemia patient; how it was run: as §5
Homo sapiens [15] = species: Homo sapiens; assay: Mortality rate stratified by 24 hrs MIC in susceptible Candida species infected patient; how it was run: as §3
Clavispora lusitaniae [16] = assay: Ratio of weight normalized daily dose in candidemia patient to MIC against Candida lusitaniae; how it was run: as §4
Clavispora lusitaniae [17] = assay: Ratio of AUC in candidemia patient to MIC against Candida lusitaniae; how it was run: as §1
Candida parapsilosis [18] = assay: Antimicrobial activity against Candida parapsilosis at 48 hrs; details: Lodderomyces parapsilosis; how it was run: as §2
Nakaseomyces glabratus [19] = assay: Ratio of weight normalized daily dose in candidemia patient to MIC at 24 hrs against Candida glabrata; how it was run: as §4
Candida [20] = assay: Ratio of weight normalized daily dose in surviving candidemia patient to MIC at 48 hrs against Candida species; how it was run: as §4
Candida [21] = assay: Ratio of AUC in surviving candidemia patient to MIC at 48 hrs against Candida species; how it was run: as §1
Candida parapsilosis [22] = assay: Ratio of AUC in candidemia patient to MIC against Candida parapsilosis; how it was run: as §1
Clavispora lusitaniae [23] = assay: Antimicrobial activity against Candida lusitaniae at 48 hrs; how it was run: as §2
Nakaseomyces glabratus [24] = assay: Ratio of weight normalized daily dose in candidemia patient to MIC at 48 hrs against Candida glabrata; how it was run: as §4
Homo sapiens [25] = species: Homo sapiens; assay: Ratio of weight normalized daily dose in non-surviving candidemia patient to MIC at 48 hrs against Candida species; how it was run: as §4
Homo sapiens [26] = species: Homo sapiens; assay: Mortality rate in Candida lusitaniae infected candidemia patient; how it was run: as §5
Homo sapiens [27] = species: Homo sapiens; assay: Mortality rate in Candida tropicalis infected candidemia patient; how it was run: as §5
Nakaseomyces glabratus [28] = assay: Antimicrobial activity against Candida glabrata at 48 hrs; how it was run: as §2
Candida tropicalis [29] = assay: Antimicrobial activity against Candida tropicalis at 24 hrs; how it was run: as §2
Homo sapiens [30] = species: Homo sapiens; assay: Mortality rate stratified by 24 hrs MIC in dose-dependently susceptible Candida species infected patient; how it was run: as §3
Candida [31] = assay: Ratio of weight normalized daily dose in non-surviving candidemia patient to MIC at 24 hrs against Candida species; how it was run: as §4
Candida albicans [32] = assay: Antimicrobial activity against Candida albicans at 24 hrs; how it was run: as §2
Homo sapiens [33] = species: Homo sapiens; assay: Mortality rate stratified by 48 hrs MIC in resistant Candida species infected patient; how it was run: as §3
Candida albicans [34] = assay: Ratio of weight normalized daily dose in candidemia patient to MIC against Candida albicans; how it was run: as §6
Candida tropicalis [35] = assay: Ratio of AUC in candidemia patient to MIC against Candida tropicalis; how it was run: as §1
Nakaseomyces glabratus [36] = assay: Antimicrobial activity against Candida glabrata at 24 hrs; how it was run: as §2
Candida parapsilosis [37] = assay: Ratio of weight normalized daily dose in candidemia patient to MIC against Candida parapsilosis; how it was run: as §4
Nakaseomyces glabratus [38] = assay: Ratio of AUC in candidemia patient to MIC against Candida glabrata; how it was run: as §1
Candida albicans [39] = assay: Ratio of weight normalized daily dose in candidemia patient to MIC at 48 hrs against Candida albicans; how it was run: as §6
Candida tropicalis [40] = assay: Antimicrobial activity against Candida tropicalis at 48 hrs; how it was run: as §2
Homo sapiens [41] = species: Homo sapiens; assay: Mortality rate stratified by 48 hrs MIC in dose-dependently susceptible Candida species infected patient; how it was run: as §3
Homo sapiens [42] = species: Homo sapiens; assay: Mortality rate in Candida glabrata infected candidemia patient; how it was run: as §5

For `OC(Cn1cncn1)(Cn1cncn1)c1ccc(F)cc1F` [FLUCONAZOLE], the RatioAUC/MIC (Candida albicans [1]) was 946, the MIC50 (Candida parapsilosis [2]) was 1.25 µg/mL (≈ 4.08 µM) and the Activity (Homo sapiens [3]) was 50%. It also gave an Activity (Homo sapiens [4]) of 18%, a Ratio (Candida [5]) of 775 and a Ratio (Candida tropicalis [6]) of 11.4. It also gave a Ratio (Candida [7]) of 496, an Activity (Homo sapiens [8]) of 0% and an MIC50 (Candida albicans [9]) of 0.5 µg/mL (≈ 1.63 µM). The MIC90 (Candida albicans [9]) was 8 µg/mL (≈ 26.1 µM), the Ratio (Nakaseomyces glabratus [10]) was 1.9 and the Ratio (Candida albicans [11]) was 15.39. It also gave an Activity (Candida [12]) of 13.3, an MIC50 (Clavispora lusitaniae [13]) of 2 µg/mL (≈ 6.53 µM) and an Activity (Homo sapiens [14]) of 16.3%. The Activity (Homo sapiens [15]) was 18%, the Ratio (Clavispora lusitaniae [16]) was 3.3 and the RatioAUC/MIC (Clavispora lusitaniae [17]) was 232. For the same molecule, the MIC50 (Candida parapsilosis [18]) was 0.5 µg/mL (≈ 1.63 µM), the MIC90 (Candida parapsilosis [18]) was 8 µg/mL (≈ 26.1 µM) and the Ratio (Nakaseomyces glabratus [19]) was 1.88. For the same molecule, the Ratio (Candida [20]) was 10.7, the Ratio (Candida [21]) was 614 and the RatioAUC/MIC (Candida parapsilosis [22]) was 635. It also gave an MIC50 (Clavispora lusitaniae [23]) of 0.5 µg/mL (≈ 1.63 µM), an MIC90 (Clavispora lusitaniae [23]) of 8 µg/mL (≈ 26.1 µM) and a Ratio (Nakaseomyces glabratus [24]) of 1.51. For the same molecule, the Ratio (Homo sapiens [25]) was 6.1, the Activity (Homo sapiens [26]) was 33.3% and the Activity (Homo sapiens [27]) was 0%. It also gave an MIC50 (Nakaseomyces glabratus [28]) of 0.5 µg/mL (≈ 1.63 µM), an MIC90 (Nakaseomyces glabratus [28]) of 8 µg/mL (≈ 26.1 µM) and an MIC50 (Candida tropicalis [29]) of 1 µg/mL (≈ 3.27 µM). For the same molecule, the Activity (Homo sapiens [30]) was 50%, the Ratio (Candida [31]) was 7 and the MIC50 (Candida albicans [32]) was 0.25 µg/mL (≈ 0.816 µM). The Activity (Homo sapiens [33]) was 50%, the Ratio (Candida albicans [34]) was 15.4 and the RatioAUC/MIC (Candida tropicalis [35]) was 657. It also gave an MIC50 (Nakaseomyces glabratus [36]) of 4 µg/mL (≈ 13.1 µM), a Ratio (Candida parapsilosis [37]) of 10.7 and a RatioAUC/MIC (Nakaseomyces glabratus [38]) of 182. For the same molecule, the Ratio (Candida albicans [39]) was 13.17, the MIC50 (Candida tropicalis [40]) was 0.5 µg/mL (≈ 1.63 µM) and the MIC90 (Candida tropicalis [40]) was 8 µg/mL (≈ 26.1 µM). It also gave an Activity (Homo sapiens [41]) of 50% and an Activity (Homo sapiens [42]) of 36.4%.
